Reference: ChEMBL document CHEMBL1121711, “Novel peptidoaminobenzophenones, terminal N-substituted peptidoaminobenzophenones, and N-(acylglycyl)aminobenzophenones as open-ring derivatives of benzodiazepines” (J Med Chem, 1981)

Experiments:
Mus musculus [1] = experiment: Antagonism of pentylenetetrazole-induced convulsion in mice by oral administration.; type: functional
Summary of the method: (§1)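 Compounds given orally as an aqueous arabic gum suspension to groups of five mice; 60 min after dosing, pentylenetetrazole 125 mg/kg given subcutaneously. Animals observed 2 h for convulsion and death; dose protecting 50% (ED50) estimated graphically.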

Mus musculus [2] = experiment: Muscle relaxation activity using the rotarod performance test in mice by oral administration.; type: functional
Summary of the method: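 Groups of five mice dosed orally with compound suspended in aqueous arabic gum. At 60 min post-dose each mouse placed on a 3 cm diameter wooden rod turning at 5 rpm; falls within 2 min counted. ED50 estimated graphically.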

[3] = Acute toxicity expressed as LD50 in mice after oral administration.; type: organism-based; settings: mouse, in vivo
Summary of the method: (§2)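 Mice dosed orally as a suspension in aqueous arabic gum, groups of one to three animals; acute toxicity judged on day 7 after dosing. Values for the three reference benzodiazepines derived by the probit method.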

[4] = Acute toxicity of compound expressed as LD50 was measured in mice after oral administration.; type: organism-based; settings: mouse, in vivo; summary of the method: as §2
Mus musculus [5] = experiment: Compound was tested for antagonism of pentylenetetrazole-induced convulsion in mice by oral administration.; type: functional; summary of the method: as §1

CC(=O)NCC(=O)Nc1ccc(Cl)cc1C(=O)c1ccccc1Cl
ED50 (Mus musculus [1]): > 100 mg/kg
ED50 (Mus musculus [2]): > 100 mg/kg
LD50 [3]: > 1000 mg/kg

CN(C(=O)CNC(=O)CN1CCC(O)(c2ccc(Cl)cc2)CC1)c1ccc(Cl)cc1C(=O)c1ccccc1Cl
ED50 (Mus musculus [1]): 27 mg/kg
ED50 (Mus musculus [2]): > 100 mg/kg
LD50 [3]: > 1000 mg/kg

NC(C(=O)NCC(=O)Nc1ccc(Cl)cc1C(=O)c1ccccc1)c1ccccc1 (stereo not given)
ED50 (Mus musculus [1]): 28 mg/kg
ED50 (Mus musculus [2]): > 100 mg/kg
LD50 [3]: > 1000 mg/kg

CN(C(=O)CNC(=O)CN)c1ccc(Cl)cc1C(=O)c1ccccc1Cl [LORZAFONE ANHYDROUS]
ED50 (Mus musculus [1]): 0.58 mg/kg
ED50 (Mus musculus [2]): 27.7 mg/kg
LD50 [3]: > 1000 mg/kg

CCCC(=O)NCC(=O)N(C)c1ccc(Cl)cc1C(=O)c1ccccc1Cl
ED50 (Mus musculus [1]): 0.98 mg/kg
ED50 (Mus musculus [2]): 55.2 mg/kg
LD50 [3]: > 1000 mg/kg

CN(C)CC(=O)NCC(=O)N(C)c1ccc(Cl)cc1C(=O)c1ccccc1Cl
ED50 (Mus musculus [1]): 2.6 mg/kg
ED50 (Mus musculus [2]): 26 mg/kg
LD50 [3]: > 1000 mg/kg

CCCCCCC(=O)NCC(=O)N(C)c1ccc(Cl)cc1C(=O)c1ccccc1Cl
ED50 (Mus musculus [1]): 1.9 mg/kg
ED50 (Mus musculus [2]): 70 mg/kg
LD50 [3]: > 1000 mg/kg

CCC(=O)NCC(=O)N(C)c1ccc(Cl)cc1C(=O)c1ccccc1Cl
ED50 (Mus musculus [1]): 1.4 mg/kg
ED50 (Mus musculus [2]): 36 mg/kg
LD50 [3]: > 1000 mg/kg

CCCCCC(=O)NCC(=O)N(C)c1ccc(Cl)cc1C(=O)c1ccccc1Cl
ED50 (Mus musculus [1]): 1.9 mg/kg
ED50 (Mus musculus [2]): 90 mg/kg
LD50 [3]: > 1000 mg/kg

O=C1CN=C(c2ccccc2)c2cc([N+](=O)[O-])ccc2N1 [NITRAZEPAM]
ED50 (Mus musculus [1]): 0.23 mg/kg
ED50 (Mus musculus [2]): 4.25 mg/kg

NCC(=O)NCC(=O)Nc1ccc([N+](=O)[O-])cc1C(=O)c1ccccc1Cl
LD50 [4]: 750 mg/kg
ED50 (Mus musculus [1]): 2.64 mg/kg
ED50 (Mus musculus [2]): 63.9 mg/kg

CN(C(=O)CNC(=O)CN)c1ccc([N+](=O)[O-])cc1C(=O)c1ccccc1
ED50 (Mus musculus [2]): 2.94 mg/kg
ED50 (Mus musculus [5]): 0.28 mg/kg

CCCCC(=O)NCC(=O)N(C)c1ccc(Cl)cc1C(=O)c1ccccc1Cl
ED50 (Mus musculus [1]): 1.3 mg/kg
ED50 (Mus musculus [2]): 90 mg/kg
LD50 [3]: > 1000 mg/kg

CC(NC(=O)CN)C(=O)N(C)c1ccc(Cl)cc1C(=O)c1ccccc1Cl (stereo not given)
ED50 (Mus musculus [1]): 0.47 mg/kg
ED50 (Mus musculus [2]): 8.5 mg/kg
LD50 [3]: 750 mg/kg

CNC1=Nc2ccc(Cl)cc2C(c2ccccc2)=[N+]([O-])C1 [CHLORDIAZEPOXIDE]
LD50 [3]: 1080 mg/kg

CN(C(=O)CNC(=O)c1ccccc1)c1ccc(Cl)cc1C(=O)c1ccccc1Cl
ED50 (Mus musculus [1]): 2.9 mg/kg
ED50 (Mus musculus [2]): > 100 mg/kg
LD50 [3]: > 1000 mg/kg

CCCCCCCCCCCCCCCC(=O)NCC(=O)N(C)c1ccc(Cl)cc1C(=O)c1ccccc1Cl
LD50 [4]: > 1000 mg/kg
ED50 (Mus musculus [1]): > 100 mg/kg
ED50 (Mus musculus [2]): > 100 mg/kg

CC(C)C(=O)NCC(=O)N(C)c1ccc(Cl)cc1C(=O)c1ccccc1Cl
ED50 (Mus musculus [1]): 6 mg/kg
ED50 (Mus musculus [2]): > 100 mg/kg
LD50 [3]: > 1000 mg/kg

CN(C(=O)CNC(=O)CNCCc1ccccc1)c1ccc(Cl)cc1C(=O)c1ccccc1Cl
ED50 (Mus musculus [1]): 1.6 mg/kg
ED50 (Mus musculus [2]): 86 mg/kg
LD50 [3]: > 1000 mg/kg

CC(=O)NCC(=O)Nc1ccc(Cl)cc1C(=O)c1ccccc1
ED50 (Mus musculus [1]): 37 mg/kg
ED50 (Mus musculus [2]): > 100 mg/kg
LD50 [3]: > 1000 mg/kg

CN(C(=O)CNC(=O)c1ccccc1)c1ccc(Cl)cc1C(=O)c1ccccc1
ED50 (Mus musculus [1]): 7.6 mg/kg
ED50 (Mus musculus [2]): > 100 mg/kg
LD50 [3]: > 1000 mg/kg

CC(=O)NCC(=O)N(C)c1ccc(Cl)cc1C(=O)c1ccccc1Cl
ED50 (Mus musculus [1]): 2.3 mg/kg
ED50 (Mus musculus [2]): 58 mg/kg
LD50 [3]: > 1000 mg/kg

CN(C(=O)CNC(=O)CN1CCOCC1)c1ccc(Cl)cc1C(=O)c1ccccc1Cl
ED50 (Mus musculus [1]): 14 mg/kg
ED50 (Mus musculus [2]): > 100 mg/kg
LD50 [3]: > 1000 mg/kg

CNCC(=O)NCC(=O)N(C)c1ccc(Cl)cc1C(=O)c1ccccc1Cl
LD50 [3]: > 1000 mg/kg
ED50 (Mus musculus [5]): 1.55 mg/kg

CN(C(=O)CNC(=O)CN1CCN(c2ccccc2)CC1)c1ccc(Cl)cc1C(=O)c1ccccc1Cl
ED50 (Mus musculus [1]): 75 mg/kg
ED50 (Mus musculus [2]): > 100 mg/kg
LD50 [3]: > 1000 mg/kg

CN(C(=O)CNC(=O)CN1CCCCC1)c1ccc(Cl)cc1C(=O)c1ccccc1Cl
ED50 (Mus musculus [1]): 7.5 mg/kg
ED50 (Mus musculus [2]): > 100 mg/kg
LD50 [3]: > 1000 mg/kg

CCN(CC)CC(=O)NCC(=O)N(C)c1ccc(Cl)cc1C(=O)c1ccccc1Cl
ED50 (Mus musculus [1]): 2.2 mg/kg
ED50 (Mus musculus [2]): 34 mg/kg
LD50 [3]: > 1000 mg/kg

CN1CCN(CC(=O)NCC(=O)N(C)c2ccc(Cl)cc2C(=O)c2ccccc2Cl)CC1
ED50 (Mus musculus [1]): 59 mg/kg
ED50 (Mus musculus [2]): > 100 mg/kg
LD50 [3]: > 1000 mg/kg

CN(C(=O)CNC(=O)CN)c1ccc([N+](=O)[O-])cc1C(=O)c1ccccc1Cl
ED50 (Mus musculus [2]): 10 mg/kg
ED50 (Mus musculus [5]): 0.32 mg/kg

NCC(=O)NCC(=O)Nc1ccc([N+](=O)[O-])cc1C(=O)c1ccccc1
ED50 (Mus musculus [1]): 4.82 mg/kg
ED50 (Mus musculus [2]): 24.8 mg/kg
LD50 [3]: > 1000 mg/kg

CN(C(=O)CNC(=O)Cc1ccccc1)c1ccc(Cl)cc1C(=O)c1ccccc1Cl
ED50 (Mus musculus [1]): 35 mg/kg
ED50 (Mus musculus [2]): > 100 mg/kg
LD50 [3]: > 1000 mg/kg

CC(C)NCC(=O)NCC(=O)N(C)c1ccc(Cl)cc1C(=O)c1ccccc1Cl
ED50 (Mus musculus [1]): 1 mg/kg
ED50 (Mus musculus [2]): 13 mg/kg
LD50 [3]: 750 mg/kg
